# This is a sample that favours compounds with a hit; in the whole collection about 3.2% have one here.
# DAX1 inh-1: DAX1 (NR0B1) inhibition, primary screen; HEK293T StAR-luciferase reporter, SF-1/DAX-1 repression relief; inhibition, % at 6.8 µM; 1.1% of 370,000 active; AID 652010;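 active = inhibition above the mean over all tested compounds plus 3 SD, cut at about 3.6% in these data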;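 note: 0% = DAX-1 cells with DMSO and 100% = cells lacking DAX-1 with DMSO; higher inhibition means more luminescence from relief of DAX-1 repression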
# NR2E3 ag-1: NR2E3 (human) agonism; Q9Y5X4; GST-NR2E3/biotin-RetCOR TR-FRET, 1536-well; inhibition of corepressor binding, % at 4.78 µM; 0.12% of 320,000 active; AID 2300;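 active = percent inhibition above the cutoff of mean plus 3 SD of all tested compounds, set per screening campaign, cut at about 20% in these data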;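 note: 0% = DMSO wells and 100% = biotin wells as full block of FRET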
# Target sequence (Q9Y5X4 whole entry, looked up): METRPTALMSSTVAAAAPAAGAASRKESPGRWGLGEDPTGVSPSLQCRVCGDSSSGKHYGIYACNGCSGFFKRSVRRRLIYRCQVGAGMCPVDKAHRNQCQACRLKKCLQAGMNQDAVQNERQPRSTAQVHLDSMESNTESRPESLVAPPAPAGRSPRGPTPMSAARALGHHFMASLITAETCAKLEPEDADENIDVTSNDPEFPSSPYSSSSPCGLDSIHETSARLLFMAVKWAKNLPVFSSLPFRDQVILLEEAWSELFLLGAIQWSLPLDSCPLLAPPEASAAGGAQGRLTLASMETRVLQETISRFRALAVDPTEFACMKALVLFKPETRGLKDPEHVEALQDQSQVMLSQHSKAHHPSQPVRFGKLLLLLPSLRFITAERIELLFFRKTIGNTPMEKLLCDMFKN
#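 System: GST-NR2E3 and biotin-RetCOR proteins; probe or stimulus: 7 nM biotin-RetCOR; doses: compound at 4.8 µM, single dose; schedule: Compound–protein incubation for 5 h at 4 °C; detection: time-resolved FRET; read-out: percent inhibition; controls: biotin wells as high control, 0.6% DMSO wells as low control; format: 1536-well plates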
# NR2E3 ag-2: agonists of human NR2E3 nuclear receptor | Q9Y5X4 | CHO-S Gal4-NCOR/VP16-NR2E3 two-hybrid, luciferase | inhibition of corepressor binding, % at 3.98 µM | 0.35% of 360,000 active;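 active = inhibition above the mean of all tested compounds plus 3 SD, cut at about 70% in these data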;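 note: 0% = DMSO with NR2E3 transfected cells and 100% = cells lacking NR2E3 construct; higher means lower luciferase signal from less NR2E3 corepressor binding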
# DAX1 inh-2: NR0B1 (DAX1) inhibition. P51843. AID 504766. inhibition, % at 6.75 µM. 0.99% of 340,000 active. HEK293 Gal4-DAX1 luciferase reporter, luminescence;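 active = inhibition above the mean over all tested compounds plus 3 SD, cut at about 4.2% in these data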;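 note: 0% = DAX1-transfected cells with DMSO and 100% = empty-vector control cells with DMSO; inhibition shows as a rise in luminescence from relieved DAX1 repression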
# SMARCA2 act: activators of SMARCA2 function | MG213 cells, MMTV-luciferase reporter, dexamethasone, overnight | 1% of 370,000 active | activation, % at 9.1 µM | AID 652017; in the data active = activation above about 7.8%;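 note: 0% = vehicle wells and 100% = reference activator wells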
# JMJD2C inh: blocks human GASC-1 demethylase activity | GST-JMJD2C(1-420) H3K9me3 demethylation, DELFIA europium | inhibition, % at 2.35 µM | Q9H3R0 | 0.069% of 330,000 active | AID 2099;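 active = more than half of a compound's replicate wells show inhibition beyond 50%, single wells judged on their own value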;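 note: signal counts dimethyl H3K9 product captured on neutravidin plate; 0% = median of DMSO wells and 100% = 0.3 times that DMSO median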
# NR2E3 ag conf: confirmation of human NR2E3 agonists. AID 624378. CHO-S mammalian two-hybrid NR2E3-NCOR, luciferase luminescence. 51% of 2,300 active. shares compounds with NR2E3 ag-2. inhibition, % at 3.98 µM;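 active = average inhibition above a cutoff equal to the mean inhibition of all tested compounds plus one SD, cut at about 70% in these data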;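 note: 0% = DMSO in NR2E3 cells and 100% = DMSO in cells lacking NR2E3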
# VP16 counter: counter-screen for NR2E3 agonists: GAL4-VP16 reporter inhibitors. shares compounds with NR2E3 ag-2. CHO-S GAL4-VP16 luciferase reporter, luminescence. inhibition, % at 3.98 µM. 29% of 2,300 active. AID 624379;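 active = mean inhibition above a cutoff equal to the average over all tested compounds plus one standard deviation, cut at about 70% in these data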;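 note: luciferase from a UAS reporter driven by GAL4-VP16 transactivation; 0% = DMSO with VP16-transfected cells and 100% = DMSO with cells lacking VP16; higher means less reporter light so more repression of VP16 activity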
# * = called active by the depositor; . = no result given.
SMILES,DAX1 inh-1,NR2E3 ag-1,NR2E3 ag-2,DAX1 inh-2,SMARCA2 act,JMJD2C inh,NR2E3 ag conf,VP16 counter
O=C(CCC(=O)N1CCN(c2ccc(Cl)c(Cl)c2)CC1)c1ccccc1,-5,1,91*,1,-3,5,96*,76*
COCCCNC(=O)C[C@H]1C[C@@]2(C(=O)OC)C(=C[C@H](COCc3ccccc3)O[C@@H]2C)N(CCc2ccc(OC)c(OC)c2)C1=O,0,.,.,.,1,.,.,.
Cc1nc2c(-c3ccccc3)c(C)nn2c(N)c1-c1ccccc1,3,4,-142,1,5,2,.,.
COc1ccc(Nc2cc(C)nc(NCc3ccccc3)n2)cc1,-1,3,68,.,-4,-2,86*,66
CCCCNC(=O)C1CCCN1C(=O)NCc1ccccc1OC (stereo not given),1,.,.,.,-6,.,.,.
CSC(=Nc1ccccc1)N=C(SCc1ccccc1)N(C)C,-1,.,86*,-2,-10,.,87*,53
O=S(=O)(c1ccc2c(c1)C(O)c1ccccc1CC2)C(F)(F)F (stereo not given),0,0,56,1,0,6,57,53
COc1cccc(C(C)(O)c2nc(-c3cc4ccccc4o3)cs2)c1 (stereo not given),-1,.,79*,.,-5,.,93*,72*
CC(=NNC(=S)N1CCC1)c1ccccn1,-5,.,75*,-6,-1,.,-2,4
CC1=NN(C(N)=S)C(=O)C1N=Nc1c(C)cc(C)cc1C (stereo not given),-1,-1,73*,0,0,31,-21,-61
COc1cc(SC)ccc1C(=O)Nc1nc2ccccc2[nH]1,-2,6,110*,-4,-11,-4,95*,91*
O=S(=O)(Nc1nc(-c2ccccc2)cs1)c1cccc(C(F)(F)F)c1,0,0,71*,2,-2,4,88*,76*
CCOC(=O)C(=O)NNc1ccc(C)cc1,1,4,60,-1,-2,-7,25,9
COc1ccccc1CNS(=O)(=O)c1ccc2c(c1)CC(C)N2C(=O)C1CCC1 (stereo not given),-7,-1,72*,-1,-4,0,72*,58
CCC(=O)N1CCCc2cc(S(=O)(=O)N3CCN(c4ccccn4)CC3)ccc21,-1,-1,69,-1,-3,26,93*,6
CCCCOCCCNc1ncnc2c1[nH]c1ccccc12,-4,0,87*,-3,-6,-9,96*,82*
CCc1c(C)nc2ncnn2c1NCCc1ccc(OC)cc1,-3,-1,84*,-4,-5,-7,89*,66
CC(=O)Oc1oc(-c2ccccc2)nc1C=Nc1ccccc1,0,7,5,2,3,-1,.,.
COC(=O)c1cc(C2(c3c[nH]c4ccccc34)CCN(C(=O)OC(C)(C)C)CC2)n2ccccc12,-1,.,.,.,1,.,.,.
CCc1ccc(OCC(=O)NNC(=O)CNC(=O)c2ccc(Br)o2)cc1,-2,-1,-6,1,0,-25,.,.
CC(=O)c1ccc(NC(=O)c2noc(C(C)C)c2[N+](=O)[O-])cc1,0,3,-17,0,2,-1,.,.
CCC(c1nnnn1-c1c(C)cccc1C)N1CCN(c2ccc(C(F)(F)F)cc2[N+](=O)[O-])CC1 (stereo not given),.,.,53,.,.,.,5,10
COc1cc(C(=O)NCc2ccc3c(c2)OCO3)ccc1OCc1c(C)noc1C,0,-3,-1,1,2,-18,.,.
COc1ccccc1C(=O)Cc1ccccc1,0,.,-11,0,1,.,.,.
COc1ccc(-c2noc(-c3ccc(Br)o3)n2)cc1,1,0,-42,2,6,1,.,.

# Screening data: PubChem BioAssay, several laboratories
